Assay [1] relates to Arabidopsis thaliana. Kind of assay: Inhibition of ethylene biosynthesis in Arabidopsis thaliana eto1-4 expressing 5 x EBS::LUC assessed as decrease ethylene level at 10 uM 3 days after germination in dark relative to aminoethoxyvinylglycine. The following applies: 72 h. The assay is classed as functional.
In assay [2] the test system is Arabidopsis thaliana. Kind of assay: Inhibition of triple response phenotype in Arabidopsis thaliana seedlings expressing ctr1-1 mutant by measuring hypocotyl elongation at 10 uM 3 days after germination in dark. The assay is classed as functional, organism-based.
For assay [3], the system named is Arabidopsis thaliana. Kind of assay: Inhibition of triple response phenotype in Arabidopsis thaliana seedlings expressing eto1-4 mutant and 5 x EBS::LUC by measuring hypocotyl elongation at >5 uM 3 days after germination in dark. The assay is classed as functional, organism-based. Put shortly:
(§1)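 Etiolated eto1-4 seedlings grown 3 days in the dark at 22°C on 0.5xMS agar containing graded compound, STS or AVG, with DMSO control. Seeds bleach-sterilized and stratified 3–4 days at 4°C beforehand. Hypocotyl length measured from stereomicroscope images; means of n ≥30 seedlings.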

The test system of assay [4] is Arabidopsis thaliana. Kind of assay: Inhibition of triple response phenotype in Arabidopsis thaliana seedlings expressing eto1-4 mutant by measuring hypocotyl elongation at 10 uM 3 days after germination in dark. The assay is classed as functional. The note with it: 72 h.
Assay [5] relates to Arabidopsis thaliana. Kind of assay: Inhibition of triple response phenotype in Arabidopsis thaliana seedlings expressing 35S::EIN3 by measuring hypocotyl elongation up to 50 uM 3 days after germination in dark. Type of assay: functional, organism-based.
In assay [6] the test system is Arabidopsis thaliana. Kind of assay: Inhibition of triple response phenotype in Arabidopsis thaliana seedlings expressing eto1-4 mutant and 5 x EBS::LUC by measuring hypocotyl elongation at 0.1 to 1 uM 3 days after germination in dark. The assay is classed as functional, organism-based. An outline of the steps: as §1
Assay [7] concerns Arabidopsis thaliana. Kind of assay: Inhibition of triple response phenotype in Arabidopsis thaliana seedlings expressing eto1-4 mutant by measuring hypocotyl elongation up to 50 uM 3 days after germination in dark. Type of assay: functional, organism-based.
The test system of assay [8] is Arabidopsis thaliana. Kind of assay: Inhibition of triple response phenotype in Arabidopsis thaliana seedlings expressing ctr1-1 mutant by measuring hypocotyl elongation up to 50 uM 3 days after germination in dark. Type of assay: functional, organism-based.
Assay [9] relates to Arabidopsis thaliana. Kind of assay: Inhibition of triple response phenotype in Arabidopsis thaliana seedlings expressing eto2-1 mutant by measuring hypocotyl elongation at 10 to 30 uM 3 days after germination in dark. Type of assay: functional, organism-based.
The test system of assay [10] is Arabidopsis thaliana. Kind of assay: Inhibition of triple response phenotype in Arabidopsis thaliana seedlings expressing 35S::EIN3 by measuring hypocotyl elongation at 10 uM 3 days after germination in dark. Type of assay: functional, organism-based.
Assay [11] deals with T1, 1-aminocyclopropane-1-carboxylate synthase 5 (Arabidopsis thaliana, UniProt Q37001).
T1 sequence (Q37001 whole entry): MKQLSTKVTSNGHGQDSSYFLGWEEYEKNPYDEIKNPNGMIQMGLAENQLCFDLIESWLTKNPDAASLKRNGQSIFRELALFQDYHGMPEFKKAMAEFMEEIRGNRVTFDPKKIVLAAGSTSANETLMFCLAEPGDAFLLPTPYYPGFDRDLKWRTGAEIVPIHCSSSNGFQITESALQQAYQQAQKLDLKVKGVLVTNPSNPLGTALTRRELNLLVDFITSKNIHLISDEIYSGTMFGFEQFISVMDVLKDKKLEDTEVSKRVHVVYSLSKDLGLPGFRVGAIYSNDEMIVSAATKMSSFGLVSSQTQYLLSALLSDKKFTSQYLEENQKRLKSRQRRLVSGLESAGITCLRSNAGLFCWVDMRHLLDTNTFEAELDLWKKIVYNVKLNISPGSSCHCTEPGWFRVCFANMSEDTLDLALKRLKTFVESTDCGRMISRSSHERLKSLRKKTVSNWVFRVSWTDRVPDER
Kind of assay: Uncompetitive inhibition of Arabidopsis thaliana recombinant ACS5 expressed in Escherichia coli (BL21) assessed as oxidation of ACC to ethylene by Lineweaver-Burk plot analysis.

Assay [12] concerns Arabidopsis thaliana. Kind of assay: Inhibition of ethylene biosynthesis in Arabidopsis thaliana eto1-4 expressing 5 x EBS::LUC assessed as decrease ethylene level at 10 uM 3 days after germination in dark. Type of assay: functional, organism-based.
Assay [13] has as its target T1, 1-aminocyclopropane-1-carboxylate synthase 5. Kind of assay: Inhibition of Arabidopsis thaliana recombinant ACS5 expressed in Escherichia coli (BL21) assessed as oxidation of ACC to ethylene preincubated for 30 min measured after 10 min by gas chromatography. Put shortly: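 His-tagged recombinant ACS5 expressed in E. coli (IPTG induction, 16°C, 18 h) and purified on a HisTrap column. Enzyme (1 μg) in 2 ml buffer A (pH 8.0) with 10 μM PLP and 250 μM SAM, plus graded compound or DMSO, for 30 min at 25°C. Stopped with HgCl2 and NaOH:bleach, which oxidize ACC to ethylene, quantified by GC against an ACC standard curve. Duplicate, repeated ≥3 times.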

Assay [14] has as its system Arabidopsis thaliana. Kind of assay: Inhibition of triple response phenotype in Arabidopsis thaliana seedlings expressing eto1-4 mutant and 5 x EBS::LUC by measuring hypocotyl elongation at 1 to 5 uM 3 days after germination in dark. The assay is classed as functional, organism-based. Put shortly: as §1

inhibition, Ki and IC50 data for 16 compounds are collected here from ChEMBL document CHEMBL3044571, “Identification of novel inhibitors of 1-aminocyclopropane-1-carboxylic acid synthase by chemical screening in Arabidopsis thaliana” (J Biol Chem, 2010).

Active and inactive are the calls of the source. No cut-off for these calls is given here.

On to `CC1CC(=O)c2cnc(NCc3ccccc3)nc2C1` (centres undefined), for which the inhibition (in general, the change of the read-out against control, counted positive when it falls) at 10 µM in the assay on Arabidopsis thaliana [1] is 54%.
Still for that read-out and setting: then `CC1(C)CC(=O)c2cnc(NCc3ccc(F)cc3)nc2C1`, with 69%.
On to `COc1ccc(C2CC(=O)c3cnc(Nc4ccccc4)nc3C2)cc1` (centres undefined), for which the inhibition at 10 µM is 93% with Arabidopsis thaliana [1] and 77% in the assay with Arabidopsis thaliana [4]. In addition, the inhibition result in the assay on Arabidopsis thaliana [2], in the assay with Arabidopsis thaliana [5], in the assay on Arabidopsis thaliana [8] and in the assay on Arabidopsis thaliana [10] was “inactive” in each case. The inhibition entry with Arabidopsis thaliana [3], with Arabidopsis thaliana [6], in the assay on Arabidopsis thaliana [7], with Arabidopsis thaliana [9] and in the assay on Arabidopsis thaliana [12] was “Active” throughout. Also, the Ki (commonly a measure of affinity in units of concentration, obtained from inhibition or displacement) in assay [11] came out at 23 nM.
With `CC1(C)CC(=O)c2cnc(NCc3ccccc3)nc2C1`, in the assay with Arabidopsis thaliana [1], the inhibition at 10 µM was 45%.
Regarding `CCCCc1nc(N)nc2c1C(=O)CC(C)(C)C2`, the inhibition at 10 µM in the assay with Arabidopsis thaliana [1] amounted to 22%.
For `CC1(C)CC(=O)c2cnc(NC3CCCC3)nc2C1`, the inhibition at 10 µM is 87% with Arabidopsis thaliana [1] and 55% in the assay on Arabidopsis thaliana [4]. In addition, the inhibition entry in the assay on Arabidopsis thaliana [2], in the assay on Arabidopsis thaliana [5], in the assay on Arabidopsis thaliana [8] and with Arabidopsis thaliana [10] was “inactive” throughout. In [13], the IC50 (as a rule, the point on the concentration scale where inhibition reaches its midpoint) came to 7900 nM. Moreover, the inhibition entry with Arabidopsis thaliana [7], with Arabidopsis thaliana [9] and in the assay on Arabidopsis thaliana [12] was “Active” throughout.
Take `CC1CC(=O)c2cnc(Nc3ccccc3)nc2C1` (centres undefined): the inhibition at 10 µM is 82% in the assay with Arabidopsis thaliana [1] and 28% in the assay on Arabidopsis thaliana [4].
As to `NCCO/C=C/C(N)C(=O)O` (centres undefined) [AMINOETHOXYVINYLGLYCINE], the IC50 in [13] came out at 700 nM. The compound further returned an inhibition at 10 µM in the assay on Arabidopsis thaliana [4] of 100%. In addition, the inhibition result in the assay with Arabidopsis thaliana [14] and in the assay on Arabidopsis thaliana [9] was “Active” each time. For the same compound, the inhibition constant (Ki) in assay [11] was 15 nM.
On to `Cc1ccc(C2CC(=O)c3cnc(NC4CCCC4)nc3C2)cc1` (centres undefined), for which the figures for the inhibition at 10 µM in the assay on Arabidopsis thaliana [1] and in the assay with Arabidopsis thaliana [4] were 87% and 66%, respectively. Further, the inhibition entry in the assay on Arabidopsis thaliana [2], with Arabidopsis thaliana [5], in the assay on Arabidopsis thaliana [8] and in the assay on Arabidopsis thaliana [10] was “inactive” in each case. Also, the inhibition entry with Arabidopsis thaliana [3], in the assay with Arabidopsis thaliana [6], in the assay on Arabidopsis thaliana [7], in the assay on Arabidopsis thaliana [9] and in the assay on Arabidopsis thaliana [12] was “Active” in each case.
In the case of `Cc1nc(Nc2ccccc2)nc2c1C(=O)CC(C)(C)C2`, the inhibition at 10 µM with Arabidopsis thaliana [1] was found to be 67%.
In the case of `CCCCNc1ncc2c(n1)CC(c1ccccc1)CC2=O` (centres undefined), the results for the inhibition at 10 µM in the assay on Arabidopsis thaliana [1] and in the assay on Arabidopsis thaliana [4] were 92% and 43%, respectively.
As to `O=C1CC(c2ccccc2Cl)Cc2nc(NC3CCCC3)ncc21` (centres undefined), the values for the inhibition at 10 µM in the assay with Arabidopsis thaliana [1] and in the assay on Arabidopsis thaliana [4] were 91% and 54%, respectively.
Take `CC1(C)CC(=O)c2cnc(Nc3ccccc3)nc2C1`: the inhibition at 10 µM stood at 77% in the assay on Arabidopsis thaliana [1] and 29% in the assay with Arabidopsis thaliana [4].
With `CC1(C)CC(=O)c2cnc(Nc3ccc(F)cc3)nc2C1`, the inhibition at 10 µM in the assay on Arabidopsis thaliana [1] was found to be 36%.
Take `Cc1nc(Nc2ccc(F)cc2)nc2c1C(=O)CC(C)(C)C2`: in the assay on Arabidopsis thaliana [1], the inhibition at 10 µM stood at 9%.
As for `O=S(O)(O)=S` [SILVER THIOSULFATE], the inhibition at 10 µM in the assay with Arabidopsis thaliana [4] (tested as the Ag salt or complex) was 84%.
